In ChEMBL document CHEMBL1124174, “Substituted benzamides. 1. Potential nondopaminergic antagonists of chemotherapy-induced nausea and emesis” (J Med Chem, 1988):
pIC50: −log10 of the molar value. Several values for one entry are separate records, joined by “and”; a condition that tells them apart may be missing. Identical values can stand only once.

Key:
[1] = target: D(2) dopamine receptor (Canis lupus familiaris) (UniProt Q9GJU1); assay: In vivo antagonism activity against dopamine D2 receptor was measured as emesis in dog when administered subcutaneously; format: functional, organism-based
Chain of D(2) dopamine receptor (Canis lupus familiaris) (Q9GJU1 whole entry): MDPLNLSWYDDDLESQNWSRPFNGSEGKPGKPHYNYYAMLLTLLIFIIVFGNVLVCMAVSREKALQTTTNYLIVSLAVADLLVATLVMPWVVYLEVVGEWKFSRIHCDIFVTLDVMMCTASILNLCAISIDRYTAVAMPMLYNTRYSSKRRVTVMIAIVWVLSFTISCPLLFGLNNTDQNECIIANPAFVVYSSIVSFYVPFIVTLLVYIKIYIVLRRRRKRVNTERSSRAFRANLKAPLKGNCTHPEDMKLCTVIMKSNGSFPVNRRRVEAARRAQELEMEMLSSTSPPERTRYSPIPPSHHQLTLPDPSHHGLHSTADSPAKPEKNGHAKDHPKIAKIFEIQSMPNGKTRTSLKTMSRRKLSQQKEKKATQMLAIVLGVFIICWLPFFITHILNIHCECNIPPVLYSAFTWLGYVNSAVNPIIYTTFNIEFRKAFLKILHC

Canis familiaris [2] = assay: In vivo antagonism of cisplatin-induced emesis in dog measured as emetic episodes, twice the dose of 3 mg/kg in 2 dogs; format: functional, Canis lupus familiaris
Outline: (§1)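 Nonfasted mature male or female beagles were dosed sc twice, 30 min before and 120 min after cisplatin (3 mg/kg iv; 3 mg/mL in warm 0.9% saline, used immediately). Emesis was observed up to 5 h; events within 2 min counted as one episode. Results were given as mean emetic episodes and % protection versus a dynamic control (historical and concurrent saline means pooled). t test versus saline.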

D(2) dopamine receptor = D(2) dopamine receptor (Rattus norvegicus, UniProt P61169); assay: In vitro antagonistic activity against Dopamine receptor D2 was evaluated for the inhibition of [3H]spiperone binding
Chain of D(2) dopamine receptor (P61169 whole entry): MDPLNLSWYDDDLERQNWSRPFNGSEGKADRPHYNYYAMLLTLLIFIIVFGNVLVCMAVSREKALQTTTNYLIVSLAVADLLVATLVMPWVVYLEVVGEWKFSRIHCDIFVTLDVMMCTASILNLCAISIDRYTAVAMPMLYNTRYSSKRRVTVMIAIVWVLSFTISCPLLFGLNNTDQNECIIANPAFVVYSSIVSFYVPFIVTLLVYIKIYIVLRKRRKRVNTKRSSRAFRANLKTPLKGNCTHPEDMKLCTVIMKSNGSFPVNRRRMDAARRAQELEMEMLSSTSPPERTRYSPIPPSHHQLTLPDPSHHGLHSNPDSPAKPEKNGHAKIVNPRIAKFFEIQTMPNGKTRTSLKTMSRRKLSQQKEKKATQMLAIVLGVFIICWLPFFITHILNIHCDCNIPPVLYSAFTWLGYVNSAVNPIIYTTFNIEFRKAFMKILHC
Outline: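 Rat striatal membranes were prepared by differential centrifugation in 50 mM Tris pH 7.4 at 4 °C. Membrane protein (10 mg) was incubated 15 min at 37 °C with 0.1 nM [3H]spiperone and varying competitor concentrations. Buffer: 50 mM Tris HCl pH 7.5, 0.1% ascorbic acid, pargyline, 120 mM NaCl, 5 mM KCl, 2 mM CaCl2, 1 mM MgCl2. (+)-Butaclamol defined nonspecific binding. Bound ligand was collected by filtration and scintillation counted. IC50 by log-logit regression.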

Canis familiaris [3] = assay: In vivo antagonism of cisplatin-induced emesis in dog measured as percentage protection for twice the dose of 3 mg/kg in 2 dogs; format: functional, Canis lupus familiaris; outline: as §1
Mustela putorius furo [4] = assay: In vivo antagonism of cisplatin-induced emesis in ferret measured as emetic episodes, twice the dose of 3 mg/kg and in 3 ferrets; format: functional
Outline: (§2)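 Nonfasted castrated male Fitch ferrets (1–1.5 kg) had jugular catheters implanted ≥48 h earlier under anesthesia. Compounds or saline were given iv twice, 5 min before and 90 min after cisplatin (12 mg/kg iv; 12 mg/mL in warm 0.9% saline). Emesis was observed up to 4 h; events within 1 min counted as one episode. Results were given as mean emetic episodes and % protection versus a pooled historical/concurrent control. t test versus saline.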

Mustela putorius furo [5] = assay: In vivo antagonism of cisplatin-induced emesis in ferret measured as percentage protection for twice the dose of 3 mg/kg and in 3 ferrets; format: functional; outline: as §2
[6] = target: D(2) dopamine receptor (Rattus norvegicus) (UniProt P61169); assay: In vivo antagonism activity against D2 receptor was measured as stereotypy in rat when administered subcutaneously; format: functional, organism-based
Chain of D(2) dopamine receptor (Rattus norvegicus) (P61169 whole entry): as above
Outline: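 Male Long Evans rats (275 g) were dosed sc in dilute aqueous HCl (pH 4.5-5.5) 30 min before apomorphine (1 mg/kg sc).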

[7] = target: D(2) dopamine receptor (Rattus norvegicus) (UniProt P61169); assay: In vivo antagonistic activity against dopamine D2 receptor was measured as catalepsy in rat when administered subcutaneously; format: functional, organism-based
Outline: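 Male Long Evans rats (275 g) received graded sc doses in dilute aqueous HCl (pH 4.5-5.5). They were observed 180 min for catalepsy, scored when the animal stayed stationary ≥15 s on a four-cork template.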

Canis familiaris [8] = assay: In vivo antagonism of cisplatin-induced emesis in dog measured as emetic episodes, twice the dose of 3 mg/kg in 3 dogs; format: functional, Canis lupus familiaris; outline: as §1
Canis familiaris [9] = assay: In vivo antagonism of cisplatin-induced emesis in dog measured as percentage protection for twice the dose of 0.2 mg/kg in 4 dogs; format: functional, Canis lupus familiaris; outline: as §1
Canis familiaris [10] = assay: In vivo antagonism of cisplatin-induced emesis in dog measured as percentage protection for twice the dose of 0.8 mg/kg in 3 dogs; format: functional, Canis lupus familiaris; outline: as §1
Canis familiaris [11] = assay: Protection against cisplatin-induced emesis in dog measured as percentage protection for twice the dose of 0.2 mg/kg; format: functional, Canis lupus familiaris
Canis familiaris [12] = assay: Protection against cisplatin-induced emesis in dog measured as percentage protection for twice the dose of 0.8 mg/kg and in 3 dogs(1 protected); format: functional, Canis lupus familiaris
Canis familiaris [13] = assay: Protection against cisplatin-induced emesis in dog measured as percentage protection for twice the dose of 2.5 mg/kg and in 4 dogs(2 protected); format: functional, Canis lupus familiaris
Canis familiaris [14] = assay: (§3) In vivo antagonism of cisplatin-induced emesis in dog measured as emetic episodes, twice the dose of 2.5 mg/kg in 4 dogs; format: functional, Canis lupus familiaris; outline: as §1
Canis familiaris [15] = assay: as §3; format: functional, Canis lupus familiaris; outline: as §1; remark: listed apart in the source
Canis familiaris [16] = assay: […] cisplatin-induced emesis in dog was measured for as stereotypy when administered iv twice daily; format: functional; settings: Canis lupus familiaris
Canis familiaris [17] = assay: (§4) In vivo antagonism of cisplatin-induced emesis in dog measured as emetic episodes, twice the dose of 0.2 mg/kg in 4 dogs; format: functional, Canis lupus familiaris; outline: as §1
Canis familiaris [18] = assay: as §4; format: functional, Canis lupus familiaris; outline: as §1; remark: listed apart in the source
Canis familiaris [19] = assay: (§5) In vivo antagonism of cisplatin-induced emesis in dog measured as emetic episodes, twice the dose of 0.8 mg/kg in 3 dogs; format: functional, Canis lupus familiaris; outline: as §1
Canis familiaris [20] = assay: as §5; format: functional, Canis lupus familiaris; outline: as §1; remark: listed apart in the source
Canis familiaris [21] = assay: In vivo antagonism of cisplatin-induced emesis in dog measured as percentage protection for twice the dose of 2.5 mg/kg in 4 dogs; format: functional, Canis lupus familiaris; outline: as §1
Mustela putorius furo [22] = assay: In vivo antagonism of cisplatin-induced emesis in ferret measured as percentage protection for twice the dose of 0.2 mg/kg in 4 ferrets; format: functional; outline: as §2
Mustela putorius furo [23] = assay: In vivo antagonism of cisplatin-induced emesis in ferret measured as emetic episodes, twice the dose of 2.5 mg/kg in 5 ferrets; format: functional; outline: as §2
Mustela putorius furo [24] = assay: In vivo antagonism of cisplatin-induced emesis in ferret measured as emetic episodes, twice the dose of 0.2 mg/kg in 4 ferrets; format: functional; outline: as §2
Mustela putorius furo [25] = assay: In vivo antagonism of cisplatin-induced emesis in ferret measured as emetic episodes, twice the dose of 0.8 mg/kg in 5 ferrets; format: functional; outline: as §2
Mustela putorius furo [26] = assay: In vivo antagonism of cisplatin-induced emesis in ferret measured as percentage protection for twice the dose of 0.8 mg/kg in 5 ferrets; format: functional; outline: as §2
Mustela putorius furo [27] = assay: (§6) In vivo antagonism of cisplatin-induced emesis in ferret measured as percentage protection for twice the dose of 2.5 mg/kg in 5 ferrets; format: functional; outline: as §2
Mustela putorius furo [28] = assay: as §6; format: functional; outline: as §2; remark: listed apart in the source
Mustela putorius furo [29] = assay: antagonism of cisplatin-induced emesis in ferret measured when administered intravenously twice daily; settings: iv
Canis familiaris [30] = assay: In vivo antagonism of cisplatin-induced emesis in dog measured as percentage protection for twice the dose of 0.3 mg/kg in 2 dogs; format: functional, Canis lupus familiaris; outline: as §1
Canis familiaris [31] = assay: in vivo antagonism of cisplatin-induced emesis in dog measured as emetic episodes, twice the dose of 0.3 mg/kg in 2 dogs; format: functional, Canis lupus familiaris
Canis familiaris [32] = assay: In vivo antagonism of cisplatin-induced emesis in dog measured as emetic episodes, twice the dose of 0.3 mg/kg in 2 dogs; format: functional, Canis lupus familiaris; outline: as §1
Mustela putorius furo [33] = assay: In vivo antagonism of cisplatin-induced emesis in ferret measured as emetic episodes, twice the dose of 0. 3 mg/kg and in 3 ferrets; format: functional; outline: as §2
Mustela putorius furo [34] = assay: In vivo antagonism of cisplatin-induced emesis in ferret measured as percentage protection for twice the dose of 3 mg/kg

C=CCCOc1cc(N)c(Cl)cc1C(=O)NCCN(CC)CC
ED50 [1]: > 3 mg/kg | Emetic episodes (Canis familiaris [2]): 3.5 | pIC50 (D(2) dopamine receptor): < 6.00 | Protection (Canis familiaris [3]): 71% | Emetic episodes (Mustela putorius furo [4]): 3.7 | Protection (Mustela putorius furo [5]): 50% | ED50 [6]: > 40 mg/kg | ED50 [7]: > 40 mg/kg

CCN(CC)CCNC(=O)c1cc(Cl)c(N)cc1OC(C)C#N (centres undefined)
ED50 [1]: > 3 mg/kg | Emetic episodes (Canis familiaris [2]): 2.5 | pIC50 (D(2) dopamine receptor): < 6.00 | Protection (Canis familiaris [3]): 80% | Emetic episodes (Mustela putorius furo [4]): 2.7 | Protection (Mustela putorius furo [5]): 63% | ED50 [6]: > 40 mg/kg | ED50 [7]: > 40 mg/kg

CCN(CC)CCNC(=O)c1cc(Cl)c(N)cc1OCC#N
ED50 [1]: > 3 mg/kg | Emetic episodes (Canis familiaris [8]): 4.7 | pIC50 (D(2) dopamine receptor): < 6.00 | Protection (Canis familiaris [3]): 63% | Emetic episodes (Mustela putorius furo [4]): 0.7 | Protection (Mustela putorius furo [5]): 90% | ED50 [6]: > 40 mg/kg | ED50 [7]: > 40 mg/kg

CCN(CC)CCNC(=O)c1cc(Cl)c(N)cc1OCC1COC(C)(C)O1 (centres undefined)
ED50 [1]: > 3 mg/kg | Emetic episodes (Canis familiaris [2]): 4 | pIC50 (D(2) dopamine receptor): < 6.00 | Protection (Canis familiaris [3]): 68% | Emetic episodes (Mustela putorius furo [4]): 2 | Protection (Mustela putorius furo [5]): 72% | ED50 [6]: > 40 mg/kg | ED50 [7]: > 40 mg/kg

CCN(CC)CCNC(=O)c1cc(Cl)c(N)cc1OC [METOCLOPRAMIDE]
Protection (Canis familiaris [9]): 58% | Protection (Canis familiaris [10]): 92% | Protection (Canis familiaris [11]): 58% | Protection (Canis familiaris [12]): 92% | Protection (Canis familiaris [13]): 92% | Emetic episodes (Canis familiaris [14]): 1 | Emetic episodes (Canis familiaris [15]): 1 | ED50 (Canis familiaris [16]): 0.18 mg/kg | ED50 [1]: 0.36 mg/kg | Emetic episodes (Canis familiaris [17]): 5 | Emetic episodes (Canis familiaris [18]): 5 | Emetic episodes (Canis familiaris [19]): 1 | Emetic episodes (Canis familiaris [20]): 1 | Protection (Canis familiaris [21]): 92% | Protection (Mustela putorius furo [22]): 22% and 21% | Emetic episodes (Mustela putorius furo [23]): 0.6 | Emetic episodes (Mustela putorius furo [24]): 5.5 | Emetic episodes (Mustela putorius furo [25]): 2.4 | Protection (Mustela putorius furo [26]): 73% and 66% | Protection (Mustela putorius furo [27]): 91% | ED50 [6]: 4 mg/kg | ED50 [7]: 26 mg/kg | Protection (Mustela putorius furo [28]): 90% | ED50 (Mustela putorius furo [29]): 0.53 mg/kg

CCN(CC)CCNC(=O)c1cc(Cl)c(N)cc1OCC(=O)Cc1ccccc1
Protection (Canis familiaris [30]): 0% | ED50 [1]: > 3 mg/kg | pIC50 (D(2) dopamine receptor): < 6.00 | Emetic episodes (Canis familiaris [31]): 13 | Emetic episodes (Mustela putorius furo [4]): 0 | Protection (Mustela putorius furo [5]): 100% | ED50 [6]: > 40 mg/kg | ED50 [7]: > 40 mg/kg

CCN(CC)CCN1C(=O)c2cc(Cl)c(NC=O)cc2OC(C)=C1C
Protection (Canis familiaris [30]): 25% | ED50 [1]: > 3 mg/kg | pIC50 (D(2) dopamine receptor): < 6.00 | Emetic episodes (Canis familiaris [32]): 9.5 | Emetic episodes (Mustela putorius furo [4]): 0 | Emetic episodes (Mustela putorius furo [33]): 4.7 | Protection (Mustela putorius furo [5]): 100% | ED50 [6]: > 40 mg/kg | ED50 [7]: > 40 mg/kg | Protection (Mustela putorius furo [34]): 32%
